# IDH1 mut inh: IDH1 R132H (human) inhibition; inhibition, % at 10 µM; O75874; 70,000 tested, 0.18% active; AID 624101; IDH1 R132H reductase, diaphorase/resazurin fluorescence, 60 min; in the data active = inhibition above about 34%; inconclusive = no clear call, values can overlap the other calls; inactive = below about 11%;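 note: 0% = DMSO and 100% = no enzyme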
# Target sequence (O75874 whole entry R132H): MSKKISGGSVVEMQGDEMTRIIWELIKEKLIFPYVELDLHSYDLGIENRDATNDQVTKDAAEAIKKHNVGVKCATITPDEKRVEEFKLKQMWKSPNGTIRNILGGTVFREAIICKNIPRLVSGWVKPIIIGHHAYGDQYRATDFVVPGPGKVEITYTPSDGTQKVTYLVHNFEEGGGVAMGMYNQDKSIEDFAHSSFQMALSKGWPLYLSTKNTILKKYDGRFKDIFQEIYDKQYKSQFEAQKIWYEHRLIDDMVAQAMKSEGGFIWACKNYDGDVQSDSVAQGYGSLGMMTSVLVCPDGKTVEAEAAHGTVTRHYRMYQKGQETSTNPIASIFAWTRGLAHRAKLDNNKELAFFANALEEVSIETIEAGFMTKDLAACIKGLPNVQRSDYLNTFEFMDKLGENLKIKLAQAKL
# T cruzi growth-1: blocks T. cruzi growth in NIH3T3 culture | T. cruzi beta-gal in NIH3T3, GalScreen luminescence, 90 h | inhibition, % at 8.34 µM | 77,000 tested, 5.9% active | AID 624255;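 active = mean inhibition above about 93%, with at least 55% of replicates each passing it, limit read from the data, passing the limit was not always enough; inconclusive = only one of those two conditions holds; inactive = neither condition holds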
# GASC1 inh: blocks human GASC-1 (KDM4C) demethylase activity; Q9H3R0; GST-KDM4C 2-372, H3K9me3 peptide, LANCE TR-FRET; inhibition, % at 12.5 µM; 96,000 tested, 0.15% active;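 active = mean replicate inhibition above about 25%, with at least 55% of replicates also reaching it, limit read from the data, passing the limit was not always enough; inconclusive = only one of those two conditions met; inactive = neither condition met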
#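 System: N-terminal GST-fused human GASC-1 (KDM4C) fragment, residues 2-372; amount: enzyme final amount 10 nM; incubation: reaction 30 min RT, detection step 1 h RT; medium: HEPES buffer, pH 7.5, plus ascorbate; technique: LANCE TR-FRET, Eu antibody, ULight-streptavidin, EDTA, ex 340 nm, em 618/671 nm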
# T cruzi growth-2: inhibitors of T. cruzi proliferation; shares compounds with T cruzi growth-1; T. cruzi beta-gal in NIH3T3, GalScreen luminescence, 90 h; inhibition, % at 8.35 µM; 5,600 tested, 72% active;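 active = mean replicate inhibition above about 95% and at least 55% of replicates individually reaching it, limit read from the data; inconclusive = only one of the two criteria is met; inactive = neither criterion is met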
# T cruzi growth-3: Trypanosoma cruzi proliferation inhibition; T. cruzi beta-gal in NIH3T3, GalScreen luminescence, 90 h; AID 651740; shares compounds with T cruzi growth-1; inhibition, % at 2.09 µM; 5,600 tested, 21% active;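 active = mean inhibition above about 95%, with at least 55% of replicates also reaching it, limit read from the data; inconclusive = meets just one of the two conditions; inactive = meets neither condition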;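 note: plate controls were neutral control median for no effect and positive control median for full effect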
# 3T3 cytotox: NIH/3T3 (mouse) viability loss; cytotoxicity (signal decrease), % at 8.35 µM; shares compounds with T cruzi growth-1; NIH/3T3 viability, CellTiter-Glo ATP luminescence, 90 h; 5,600 tested, 14% active;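 active = mean signal decrease across replicates above about 35% based on untreated-well scatter, with enough replicates individually passing, limit read from the data; inconclusive = no rule stated though some were filed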;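 note: 0% = median of neutral control wells and 100% = median of positive control wells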
# 3T3 cytotox 2: NIH/3T3 (mouse) viability loss | shares compounds with T cruzi growth-1 | NIH/3T3 viability, CellTiter-Glo ATP luminescence, 90 h | inhibition, % at 24.9 µM | 5,600 tested, 56% active | AID 651744;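 active = mean loss of cell viability signal at or above a set limit, and enough replicates individually reaching it; inconclusive = meets only the mean limit or only the replicate share; inactive = meets neither condition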;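 note: 0% = median of neutral control wells and 100% = median of positive control wells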
# An asterisk follows results filed as active; ? = inconclusive; . = no result shown; ! = a repeat was not active. Many of the other results were omitted from the sample, so hits are more common in it than they were.
SMILES,IDH1 mut inh,T cruzi growth-1,GASC1 inh,T cruzi growth-2,T cruzi growth-3,3T3 cytotox,3T3 cytotox 2
COc1ccc(NC(=O)Nc2ccc3c(c2)C(=O)N([C@@H](C)CO)C[C@H](C)[C@@H](CN(C)CC2CCCCC2)OCCCC[C@H](C)O3)cc1,.,90,-2,.,.,.,.
Cc1noc(C)c1NC(=O)N1C[C@H](O)COC[C@H]2O[C@H](CC(=O)NCC3CC3)CC[C@@H]21,.,-47,3,.,.,.,.
CCCC#Cc1ccc([C@H]2[C@@H](C#N)N(C(=O)C3CCCC3)[C@H]2CO)cc1,.,98*,-2,90,106*,1,43*
CC(C)(C)C(=O)c1cn(CC(=O)Nc2ccccc2)c2ccccc12,0,.,.,.,.,.,.
Cc1ccc(-c2ccc3c(c2)O[C@@H](CN(C)Cc2ccccc2)[C@@H](C)CN([C@@H](C)CO)S3(=O)=O)cc1,0,124*,2,96*,107*,22,104*
C[C@H](CO)N1C[C@H](C)[C@H](CN(C)C(=O)c2ccccn2)Oc2cc(C#Cc3ccc(F)cc3)ccc2S1(=O)=O,.,119*!,1,99*,39,23,21
N#C[C@@H]1[C@@H](c2ccc(-c3cncnc3)cc2)[C@H](CO)N1C(=O)C1CCOCC1,.,100*,2,10,9,-10,1
COCC#Cc1ccc2c(c1)O[C@@H](CN(C)Cc1ccc3c(c1)OCO3)[C@H](C)CN([C@@H](C)CO)S2(=O)=O,-2,.,0,.,.,.,.
N#C[C@@H]1[C@H](c2ccc(C3=CCCCC3)cc2)[C@H](CO)N1S(=O)(=O)c1cccc(F)c1,.,103*,-4,102*,43,14,79*
CCCNC(=O)N1C[C@H](C)[C@H](OC)CN(C)C(=O)c2cc(NC(=O)CC)ccc2OC[C@@H]1C,0,41,-1,.,.,.,.
O=C(C[C@@H]1C[C@@H]2c3cc(NC(=O)CC4CC4)ccc3O[C@@H]2[C@@H](CO)O1)NCc1cccnc1,-1,100*,-4,113*,-27,-7,-11
COc1ccccc1/C=C/C(=O)N1CCCC(c2ccccc2)C1 (stereo unspecified),-4,.,.,.,.,.,.
Cc1ccc(NC(=O)C(C)NS(=O)(=O)c2ccc(F)cc2)cc1Cl (stereo unspecified),0,.,.,.,.,.,.
Cc1cc(CSc2cc(C)c(Cl)cc2C)no1,0,.,.,.,.,.,.
COc1ccc(Cl)cc1NC(=O)CSc1nc2ccccc2n1-c1ccccc1,0,.,.,.,.,.,.
O=C(CSc1nc(O)cc(=O)n1-c1ccccc1)Nc1ccc2ccccc2c1,0,.,.,.,.,.,.
O=C(C[C@@H]1C[C@H]2c3cc(NC(=O)NC4CCCC4)ccc3O[C@H]2[C@H](CO)O1)NCc1ccc(-c2ccccc2)cc1,1,100*,-1,105*,?,-12,51*
COc1ccc(NC(=O)CSc2nc(O)cc(=O)n2-c2ccc(C)cc2)cc1,0,.,.,.,.,.,.
C[C@@H]1CN([C@@H](C)CO)C(=O)c2cc(/C=C/c3ccccc3)cnc2O[C@H]1CN(C)Cc1ccccc1,0,133*,-2,107*,109*,25,104*
O=C(CN1C(=O)c2ccccc2S1(=O)=O)Nc1ccccc1C(=O)N1CCOCC1,0,.,.,.,.,.,.
C[C@H]1CN([C@@H](C)CO)C(=O)c2cc(C#CC3CC3)cnc2O[C@@H]1CN(C)C(=O)Cc1ccccn1,-6,35,4,.,.,.,.
O=C(Nc1ccccc1F)N1CCCCN2[C@@H](CO)[C@@H](c3ccc(C#Cc4cccnc4)cc3)[C@@H]2C1,.,107*,0,97*,94,16,60*
O=C(C1CCCC1)N1CCCCN2[C@H](CO)[C@@H](c3ccc(-c4cccc(F)c4)cc3)[C@H]2C1,.,111*,.,104*,17,-1,104*
C[C@@H]1CN([C@H](C)CO)C(=O)c2cc(NC(=O)Nc3cccc4ccccc34)ccc2O[C@H]1CN(C)Cc1ccc(C(F)(F)F)cc1,0,106*,-1,105*,59,20,?
Cc1nnc(SCC(=O)Nc2sc3c(c2C#N)CCC(C(C)(C)C)C3)s1 (stereo unspecified),1,.,.,.,.,.,.
SMILES,IDH1 mut inh,T cruzi growth-1,GASC1 inh,T cruzi growth-2,T cruzi growth-3,3T3 cytotox,3T3 cytotox 2
CC(C)CC#Cc1ccc2c(c1)O[C@@H](CN(C)S(=O)(=O)c1ccc(F)cc1)[C@H](C)CN([C@H](C)CO)S2(=O)=O,-1,.,0,.,.,.,.
COC(=O)c1cc(C)sc1NC(=S)NCCc1ccccc1OC,-1,.,.,.,.,.,.
O=C(C[C@H]1C[C@H]2c3cc(NS(=O)(=O)c4ccccc4)ccc3O[C@H]2[C@@H](CO)O1)N1CCCCC1,-1,39,-3,.,.,.,.
COc1ccc(CN(C)C[C@@H]2OCCCC[C@H](C)Oc3ccc(NC(=O)Nc4ccc(C(F)(F)F)cc4)cc3C(=O)N([C@@H](C)CO)C[C@H]2C)cc1,-1,69,.,.,.,.,.
CC(=O)Nc1ccc(NC(=O)CSc2nnc(-c3ccncc3)n2-c2ccc(Cl)cc2)cc1,0,.,.,.,.,.,.
COC(=O)c1sc(NC(=S)Nc2c(C)nn(Cc3c(F)c(F)c(F)c(F)c3F)c2C)c(C(=O)OC)c1C,0,.,.,.,.,.,.
CS(=O)(=O)N(CC(=O)Nc1ccccc1-c1ccccc1)c1ccc2c(c1)OCCO2,0,.,.,.,.,.,.
CN(C)C(=O)c1ccc(-c2ccc([C@@H]3[C@H]4CN(C(=O)C5CCCC5)CCCCN4[C@H]3CO)cc2)cc1,.,114*,.,80,60,38*,38*
C[C@@H]1CN([C@H](C)CO)C(=O)c2cc(NS(=O)(=O)c3cccs3)ccc2O[C@@H](C)CCCCO[C@H]1CN(C)Cc1ccc(C(=O)O)cc1,4,.,1,.,.,.,.
CCS(=O)(=O)N1CCCCN2[C@H](CO)[C@@H](c3ccc(C#Cc4ccccn4)cc3)[C@@H]2C1,.,86,0,.,.,.,.
C[C@H](CO)N1C[C@H](C)[C@@H](CN(C)S(=O)(=O)c2ccccc2F)Oc2cc(-c3ccncc3)ccc2S1(=O)=O,1,.,0,.,.,.,.
COc1ccc(OC)c(C2C(C(=O)c3ccco3)C(=O)C(=O)N2CCN(C)C)c1 (stereo unspecified),1,.,.,.,.,.,.
O=C(O)CCC(=O)Nc1ccc(NC(=O)c2ccccc2)c(Cl)c1,0,.,.,.,.,.,.
